Assay results gathered from unrelated publications.
Compare with care: the assays were run in different laboratories.

| Compound | test | test system | setting | solubility |
| --- | --- | --- | --- | --- |
| CN1CCN(c2cccc(-c3ccc4ncnc(Nc5ccc([N+](=O)[O-])c(C(F)(F)F)c5)c4c3)c2)CC1 |  | aqueous buffer | pH 7.4, 25 °C | 2 µM |
| OCc1ccc(-c2nn(Cc3ccccc3)c3ncccc23)o1 |  | aqueous buffer | 6 h, pH 7.4 | > 45 µg/mL |
| COc1ccc(Nc2cnnc3cc(-c4cnc(N5CCCN(C)CC5)nc4)ccc23)cc1Cl |  | aqueous buffer | pH 7.4, 25 °C | 1000 µM |
| COc1ccc(Cn2cc(CO[C@@H]3O[C@H]4[C@H](OC[C@H]4O)[C@H]3O)nn2)cc1 |  | PBS | pH 7.4 | 198 µM |
| Cc1ccc(N(C)c2ccc(NC(=O)CN(C)c3ccccc3N3CCCC3=O)cn2)cc1 |  | PBS | pH 7.4 | 44 µM |
| Cc1ncc(-c2cc3cc(-c4c(C)ccc(O)c4C)cnc3[nH]2)cn1 |  | aqueous buffer | 24 h, pH 7.4 | < 1.56 µM |
| O=C(O)Cc1ccccc1Nc1c(Cl)cccc1Cl |  | FeSSIF |  | 303 µM |
| c1cc(-c2ccc3ncnc(Nc4ncco4)c3c2)cc(N2CC3CCC(C2)O3)c1 |  | aqueous buffer | pH 7.4, 25 °C | 0.4 µM |
| CN(CC(=O)Nc1ccc(N(C)c2ccc(Cl)c(F)c2)cc1)c1ccccc1N1CCCC1=O |  | PBS | pH 7.4 | < 2.5 µM |
| FC(F)(F)c1cc(Nc2ncnc3ccc(-c4cccc(N5CCOCC5)c4)cc23)ccc1Cl |  | aqueous buffer | pH 7.4, 25 °C | < 0.7 µM |
| OCc1ccc(-c2nn(Cc3ccccn3)c3cccnc23)o1 |  | aqueous buffer | 6 h, pH 7.4 | > 30 µg/mL |
| c1cc(-c2ccc3ncnc(Nc4ncco4)c3c2)cc(N2CC3(COC3)C2)c1 |  | aqueous buffer | pH 7.4, 25 °C | 3 µM |
| Cn1cc(-c2ccc3ccn(CC(=O)Nc4ccccc4Cl)c3c2)c(C(F)(F)F)n1 |  | PBS | pH 7.4 | < 2.7 µM |
| CCOc1ccc(Nc2c3c(nc4ccccc24)CCC3)cc1 | nephelometry | aqueous buffer | 30 min, pH 6.5 | 12.5 to 25 µg/mL |
| O=C(Nc1ccc(OC(F)(F)F)cc1)N[C@H]1CC[C@H](Oc2ccc(C(=O)O)cc2)CC1 |  | simulated gastric fluid | 1 h, pH 1, 37 °C, acidic | 0.0008 µg/mL |
| CC(=O)N[C@@H](CS)C(=O)O |  | aqueous buffer | pH 7.5 | 164000 µg/mL |
| N[C@@H]1COc2ccc(-c3cccc(COc4ccccc4C(Nc4ccc5oc(=O)[nH]c5c4)C(=O)O)c3)cc21 (mixture of isomers) |  | aqueous buffer | pH 6.8 | 200 µM |
| Cc1ccccc1CN1C(=O)C2=C(CCN(Cc3ccccc3)C2)N2CCN=C12 | shake flask | aqueous buffer | pH 5 | 6020 µg/mL |
| c1ccc(Oc2ccc(Nc3c4c(nc5ccccc35)CCC4)cc2)cc1 | nephelometry | aqueous buffer | 30 min, pH 6.5 | 1.6 to 3.1 µg/mL |
| Cc1ccc(N(c2ccc(NC(=O)CN(C)c3ccccc3N3CCCC3=O)cn2)C(C)C)cc1 |  | PBS | pH 7.4 | 24 µM |
| COc1cnc(Nc2cnnc3ccc(-c4ccc(N5CCN(C)CC5)cc4)cc23)nc1 |  | aqueous buffer | pH 7.4, 25 °C | 26 µM |
| CN1CCN(c2cccc(-c3ccc4ncnc(Nc5ccc(Cl)c(C(F)(F)F)c5)c4c3)c2)CC1 |  | aqueous buffer | pH 7.4, 25 °C | < 1.4 µM |
| CO[C@H]1C[C@@H]2CC[C@@H](C)[C@@](O)(O2)C(=O)C(=O)N2CCCC[C@H]2C(=O)O[C@H]([C@H](C)C[C@@H]2CC[C@@H](O)[C@H](OC)C2)CC(=O)[C@H](C)/C=C(\C)[C@@H](O)[C@@H](OC)C(=O)[C@H](C)C[C@H](C)/C=C/C=C/C=C/1C |  | aqueous buffer | 18 h, pH 7.4 | 6.03 µM |

| Compound | test | test system | setting | solubility |
| --- | --- | --- | --- | --- |
| CCCN(CCC)CCCOc1ccc2c(=O)c3c([nH]c2c1)CCCC3 | absorbance | aqueous buffer | 90 min, pH 7.4 | > 500 µM |
| Cc1ccc(N(c2ccc(NC(=O)CN(C)c3ccccc3N3CCCC3=O)cc2)C(C)C)cc1 |  | PBS | pH 7.4 | < 2.5 µM |
| O=C1COc2ccc(-c3cccc(Cl)c3)cc2N1Cc1noc(C2CCC2)n1 |  | PBS | 8 h, pH 7.4 | 100 µM |
| CCOC(=O)C1=C(CN2CCC[C@@H]2C(=O)Nc2ccc(B(O)O)cc2)NC(c2nccs2)=N[C@H]1c1ccc(F)cc1Br | HPLC | aqueous buffer | pH 7.4 | 4.14 µg/mL |
| Cc1ccc(Oc2ccc(NC(=O)CN(C)c3ccccc3N3CCCC3=O)cc2)cc1 |  | PBS | pH 7.4 | 4.8 µM |
| OCc1ccc(-c2nn(Cc3ccncc3)c3ccccc23)o1 |  | aqueous buffer | 6 h, pH 7.4 | > 45 µg/mL |
| Cc1nc(Nc2ncnc3ccc(-c4cccc(N5CCOCC5)c4)cc23)oc1C |  | aqueous buffer | pH 7.4, 25 °C | 0.2 µM |
| CNS(=O)(=O)c1ccc(Nc2ncc(C(F)(F)F)c([C@H]3CC[C@@](C)(O)CC3)n2)c(C)c1 |  | PBS | 2 h, pH 7.4 | 11 µM |
| OCc1ccc(-c2nn(Cc3ccccc3)c3cccnc23)o1 |  | aqueous buffer | 6 h, pH 7.4 | > 45 µg/mL |
| COc1cc(NC(=O)Cn2ccc3cc(F)c(-c4cnn(C)c4)cc32)cc(OC)c1OC |  | PBS | pH 7.4 | < 2.7 µM |
| Cc1cc(-c2ccnc3[nH]cc(F)c23)cc(F)c1[C@@]1(O)[C@H](C)CN(C(=O)CN)C[C@@H]1C |  | aqueous buffer |  | 11.9 µg/mL |
| CNS(=O)(=O)c1ccc(Nc2ncc(C(F)(F)F)c(N3CCC[C@](C)(O)C3)n2)c(C)c1 |  | FaSSIF | 2 h | 194 µM |
| CCOC(=O)C1=C(CN2CCOCC2)NC(c2nccs2)=NC1c1ccc(F)cc1Br (stereo not drawn) | HPLC | aqueous buffer | pH 2 | 183 µg/mL |
| CCN(CC)CCCOc1ccc2c(=O)c3c([nH]c2c1)CCCC3 | absorbance | aqueous buffer | 90 min, pH 7.4 | > 500 µM |
| CNS(=O)(=O)c1ccc(Nc2ncc3cc(Cl)c(=O)n(C4CCCC4)c3n2)c(C)c1 |  | FaSSIF | 2 h | 15 µM |
| COc1cccc(Cn2nc(-c3ccc(CO)o3)c3ccccc32)c1 |  | aqueous buffer | 6 h, pH 7.4 | 1 µg/mL |
| O=c1c2ccc(OCc3ccc(C(F)(F)F)cc3)cc2[nH]c2cc(Cl)cc(F)c12 | absorbance | aqueous buffer | 90 min, pH 7.4 | < 3.12 µM |
| c1coc(Nc2ncnc3ccc(-c4cncc(N5CCOCC5)n4)cc23)n1 |  | aqueous buffer | pH 7.4, 25 °C | 19 µM |
| O=c1c2ccc(OCc3ccc(OC(F)(F)F)cc3)cc2[nH]c2cc(Cl)cc(F)c12 | absorbance | aqueous buffer | 90 min, pH 7.4 | < 3.12 µM |
| O=C(O)c1cc(-c2ccc(-n3ccnn3)cc2)c2ccc(-c3ccc(C(F)(F)F)cc3)cc2c1 |  | aqueous buffer | pH 7.4 | 9.1 µg/mL |
| COc1ncccc1Cn1nc(-c2ccc(CO)o2)c2ccccc21 |  | aqueous buffer | 6 h, pH 7.4 | > 33 µg/mL |
| CN(C)CCOc1ccc2c(=O)c3c([nH]c2c1)CCCC3 | absorbance | aqueous buffer | 90 min, pH 7.4 | > 500 µM |
